From ChEMBL document CHEMBL2417390 (J Med Chem, 2013)

How the values were obtained:
Aromatase = target: T1, Aromatase (Homo sapiens, UniProt P11511); assay: Inhibition of CYP19 in human placental microsomes using [1beta-3H]androstenedione as substrate by 3H2O-method; set-up: species or system Placenta
T1 sequence (P11511 whole entry): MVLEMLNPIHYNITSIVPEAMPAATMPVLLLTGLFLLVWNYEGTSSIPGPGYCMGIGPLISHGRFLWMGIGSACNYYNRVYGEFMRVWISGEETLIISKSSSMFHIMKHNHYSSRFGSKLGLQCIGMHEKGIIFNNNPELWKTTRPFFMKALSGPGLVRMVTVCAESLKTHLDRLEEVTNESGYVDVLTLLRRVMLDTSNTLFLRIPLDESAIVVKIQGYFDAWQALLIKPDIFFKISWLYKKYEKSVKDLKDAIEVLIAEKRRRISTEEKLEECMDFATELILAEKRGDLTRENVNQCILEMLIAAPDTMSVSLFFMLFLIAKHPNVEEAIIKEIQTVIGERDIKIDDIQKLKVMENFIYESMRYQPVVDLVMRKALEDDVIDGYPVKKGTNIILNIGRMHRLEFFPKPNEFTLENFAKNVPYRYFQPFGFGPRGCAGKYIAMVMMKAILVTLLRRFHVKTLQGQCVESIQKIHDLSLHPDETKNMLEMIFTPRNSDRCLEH
How it was run: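 Human placental microsomes as the aromatase source. Product formation was read by the 3H2O release method with [1β-3H]androstenedione at 500 nM as substrate.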

Cytochrome P450 3A4 = Cytochrome P450 3A4 (Homo sapiens, UniProt P08684); assay: Inhibition of recombinant CYP3A4 (unknown origin) expressed in baculovirus-infected insect microsomes; assay type: ADME, Microsome
Chain of Cytochrome P450 3A4 (P08684 whole entry): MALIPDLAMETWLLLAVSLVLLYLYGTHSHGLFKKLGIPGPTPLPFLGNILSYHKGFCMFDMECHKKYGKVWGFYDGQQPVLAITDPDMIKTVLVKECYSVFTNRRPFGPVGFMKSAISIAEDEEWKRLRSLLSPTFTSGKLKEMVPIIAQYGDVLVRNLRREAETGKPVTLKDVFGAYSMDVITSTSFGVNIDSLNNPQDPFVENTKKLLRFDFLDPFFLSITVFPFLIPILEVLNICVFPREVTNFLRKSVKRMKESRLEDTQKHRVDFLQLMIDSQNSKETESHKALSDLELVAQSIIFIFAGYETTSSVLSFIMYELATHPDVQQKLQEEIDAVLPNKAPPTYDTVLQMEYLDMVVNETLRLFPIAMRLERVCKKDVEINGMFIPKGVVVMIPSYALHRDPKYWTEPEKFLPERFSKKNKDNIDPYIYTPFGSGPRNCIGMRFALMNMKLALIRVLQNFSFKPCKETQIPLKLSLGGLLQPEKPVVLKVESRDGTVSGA
How it was run: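 Recombinant CYP3A4 in baculovirus-infected insect microsomes (Supersomes), assayed following the supplier's protocol.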

Homo sapiens = species: Homo sapiens; assay: Selectivity factor, ratio of IC50 for human CYP11B1 to IC50 for human CYP11B2
[1] = target: T2, Cytochrome P450 11B1, mitochondrial (Homo sapiens, UniProt P15538); assay: Inhibition of human CYP11B1 expressed in hamster V79MZh cells using [1,2-3H]-11-deoxycorticosterone as substrate; assay type: cell-based
T2 sequence (P15538 whole entry): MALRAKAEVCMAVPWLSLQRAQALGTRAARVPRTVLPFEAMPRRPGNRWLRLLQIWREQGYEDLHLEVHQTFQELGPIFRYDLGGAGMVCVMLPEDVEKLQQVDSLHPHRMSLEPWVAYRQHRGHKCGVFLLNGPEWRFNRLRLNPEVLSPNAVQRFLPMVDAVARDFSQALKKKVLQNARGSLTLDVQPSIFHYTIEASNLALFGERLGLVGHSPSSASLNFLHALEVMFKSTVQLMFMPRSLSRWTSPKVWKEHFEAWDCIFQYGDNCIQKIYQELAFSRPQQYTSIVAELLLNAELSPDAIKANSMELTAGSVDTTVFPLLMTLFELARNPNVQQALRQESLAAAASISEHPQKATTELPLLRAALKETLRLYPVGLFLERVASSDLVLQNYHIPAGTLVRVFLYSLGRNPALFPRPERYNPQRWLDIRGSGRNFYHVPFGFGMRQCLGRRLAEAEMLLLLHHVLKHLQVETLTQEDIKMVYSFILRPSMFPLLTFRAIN

[2] = target: T3, Cytochrome P450 11B2, mitochondrial (Homo sapiens, UniProt P19099); assay: Inhibition of human CYP11B2 expressed in hamster V79MZh cells using [1,2-3H]-11-deoxycorticosterone as substrate; assay type: cell-based
T3 sequence (P19099 whole entry): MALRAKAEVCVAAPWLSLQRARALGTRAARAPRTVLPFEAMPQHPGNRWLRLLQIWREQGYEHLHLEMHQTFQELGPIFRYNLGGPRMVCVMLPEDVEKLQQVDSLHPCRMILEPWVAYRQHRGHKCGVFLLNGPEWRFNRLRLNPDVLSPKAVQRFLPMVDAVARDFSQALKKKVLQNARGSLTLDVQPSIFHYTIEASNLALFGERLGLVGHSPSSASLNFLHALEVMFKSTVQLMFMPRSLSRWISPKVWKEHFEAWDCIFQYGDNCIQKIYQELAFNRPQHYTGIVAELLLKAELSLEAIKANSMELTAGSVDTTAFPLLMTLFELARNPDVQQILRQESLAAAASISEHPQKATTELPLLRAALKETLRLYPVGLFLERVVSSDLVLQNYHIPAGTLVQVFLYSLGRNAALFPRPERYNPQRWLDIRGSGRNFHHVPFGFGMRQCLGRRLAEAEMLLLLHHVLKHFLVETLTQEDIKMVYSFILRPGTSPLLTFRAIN

[3] = target: T4, Steroid 17-alpha-hydroxylase/17,20 lyase (Homo sapiens, UniProt P05093); assay: Inhibition of human CYP17 expressed in Escherichia coli using 1,2[3H]-progesterone as substrate in presence of NADPH
T4 sequence (P05093 whole entry): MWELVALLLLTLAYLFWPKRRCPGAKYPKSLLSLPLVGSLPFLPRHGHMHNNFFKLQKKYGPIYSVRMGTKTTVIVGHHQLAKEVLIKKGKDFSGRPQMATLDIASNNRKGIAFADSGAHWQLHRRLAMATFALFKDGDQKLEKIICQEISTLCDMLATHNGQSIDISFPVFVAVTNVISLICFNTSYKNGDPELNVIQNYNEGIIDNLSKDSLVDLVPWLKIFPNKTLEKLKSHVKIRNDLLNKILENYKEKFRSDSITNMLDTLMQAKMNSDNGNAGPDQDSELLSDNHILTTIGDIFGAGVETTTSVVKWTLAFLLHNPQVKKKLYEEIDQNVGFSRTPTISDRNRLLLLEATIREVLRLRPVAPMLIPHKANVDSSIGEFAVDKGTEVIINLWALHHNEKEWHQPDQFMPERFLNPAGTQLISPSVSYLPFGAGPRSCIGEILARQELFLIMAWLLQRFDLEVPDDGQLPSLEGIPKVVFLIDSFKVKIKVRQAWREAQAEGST
How it was run: (§1)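 Human CYP17 was recombinantly expressed in E. coli. The substrate was progesterone at 25 µM, with NADPH as cofactor.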

[4] = target: T4, Steroid 17-alpha-hydroxylase/17,20 lyase; assay: Inhibition of human CYP17 expressed in Escherichia coli using 1,2[3H]-progesterone as substrate at 2000 nM in presence of NADPH relative to control; settings: read-out: INH
[5] = target: T4, Steroid 17-alpha-hydroxylase/17,20 lyase; assay: Inhibition of human CYP17; how it was run: as §1
[6] = target: T3, Cytochrome P450 11B2, mitochondrial; assay: Inhibition of human CYP11B2

SMILES	IC50 (Aromatase)	IC50 (Cytochrome P450 3A4)	Ratio IC50 (Homo sapiens)	IC50 [1]	IC50 [2]	IC50 [3]	inhibition at 2 µM [4]	IC50 [5]	IC50 [6]
COc1cncc(-c2ccc3ccc(OC)cc3c2Cl)c1	> 2000 nM	> 10000 nM	19	447 nM	24 nM	94 nM	–	–	–
Oc1ccc2ccc(-c3cccnc3)c(Cl)c2c1F	> 2000 nM	> 10000 nM	9	224 nM	25 nM	375 nM	–	–	–
Oc1cncc(-c2ccc3ccc(O)cc3c2Cl)c1	> 2000 nM	5050 nM	104	2820 nM	27 nM	16 nM	–	–	–
N#Cc1ccc(C2CCCc3cncn32)cc1 (stereo not drawn) [FADROZOLE]	–	–	–	–	–	–	< 5%	–	–
COc1ccc2ccc(-c3cncc(F)c3)c(Cl)c2c1	> 2000 nM	> 10000 nM	37	1410 nM	38 nM	454 nM	–	–	–
Oc1ccc2ccc(-c3cncc(F)c3)c(Cl)c2c1	> 2000 nM	3580 nM	15	450 nM	33 nM	525 nM	–	–	–
Oc1ccc2ccc(-c3cncc4ccccc34)c(Cl)c2c1	> 2000 nM	1740 nM	4	238 nM	66 nM	1030 nM	–	–	–
Oc1ccc2ccc(-c3cncnc3)c(Cl)c2c1	> 2000 nM	2150 nM	110	2430 nM	22 nM	1520 nM	–	–	–
COc1cncc(-c2ccc3ccc(O)cc3c2Cl)c1	> 2000 nM	4200 nM	16	245 nM	15 nM	185 nM	–	–	–
COc1ccc2ccc(-c3cncnc3)c(Cl)c2c1	> 2000 nM	> 10000 nM	170	12300 nM	72 nM	632 nM	–	–	–
Oc1ccc2ccc(-c3cccnc3)c(Cl)c2c1	> 2000 nM	1760 nM	9	235 nM	26 nM	64 nM	–	–	–
COc1ccc2ccc(-c3cccnc3)c(Cl)c2c1	> 2000 nM	3560 nM	94	–	–	–	–	–	–
COc1ccc2ccc(-c3cccnc3)cc2c1	> 2000 nM	–	–	–	–	–	–	721 nM	68 nM
COc1ccc2ccc(-c3cccnc3)c(Cl)c2c1F	> 2000 nM	1010 nM	104	2930 nM	28 nM	147 nM	–	–	–
COc1ccc2ccc(-c3cncc(O)c3)c(Cl)c2c1	> 2000 nM	6720 nM	546	7100 nM	13 nM	11 nM	–	–	–
Oc1ccc2ccc(-c3cccnc3)c(F)c2c1	> 2000 nM	1260 nM	39	1160 nM	30 nM	523 nM	–	–	–
COc1ccc2ccc(-c3cccnc3)c(F)c2c1	> 2000 nM	> 10000 nM	95	1610 nM	17 nM	106 nM	–	–	–
COc1ccc2ccc(-c3cncc4ccccc34)c(Cl)c2c1	> 2000 nM	> 10000 nM	7	362 nM	54 nM	294 nM	–	–	–
c1cncc(-c2ccc3ccccc3c2)c1	–	–	–	–	–	–	–	3000 nM	–
